This is an account of results in ChEMBL document CHEMBL1139356, “New uracil dimers showing erythroid differentiation inducing activities” (J Med Chem, 2009).

Active and inactive are the calls of the source. The calls are words filed in the database; no cut-off is given here.

The subject of experiment [1] is K562. Kind of experiment: Inhibition of erythroid differentiation in human K562 cell assessed benzidine positive cells at 600 uM after 6 days by benzidine staining assay. The format is functional. On the set-up: scale not given: the % may be the effect or the level left. In outline:
(§1)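 K562 cells seeded at 30 000 cells/mL and cultured with compound at the stated concentration for a 6-day induction period. Benzidine staining scores the percentage of hemoglobin-containing (benzidine-positive) cells. Values are average ± SD of three independent experiments.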

In experiment [2] the test system is K562. In words: Antiproliferative activity against human K562 cells after 4 days. The class given is functional, cell-based. Particulars: K562, 96 h.
For experiment [3], the system named is K562. In words: Inhibition of erythroid differentiation in human K562 cell assessed benzidine positive cells at 2 mM after 6 days by benzidine staining assay. The class given is functional. Details: scale not given: the % may be the effect or the level left. In short, it runs like this:
as §1

The subject of experiment [4] is K562. In words: Inhibition of erythroid differentiation in human K562 cell assessed benzidine positive cells at 1 mM after 6 days by benzidine staining assay. The format is functional. Details: scale not given: the % may be the effect or the level left. In short, it runs like this:
as §1

The test system of experiment [5] is K562. Kind of experiment: Inhibition of erythroid differentiation in human K562 cell assessed benzidine positive cells at 500 nM after 6 days by benzidine staining assay. The format is functional. On the set-up: scale not given: the % may be the effect or the level left. Particulars: in the assay text read “at 100 nM” for “at 500 nM”. In short, it runs like this:
as §1

Experiment [6] has as its system K562. Kind of experiment: Inhibition of erythroid differentiation in human K562 cell assessed benzidine positive cells at 800 uM after 6 days by benzidine staining assay. On the set-up: scale not given: the % may be the effect or the level left. The class given is functional. In outline:
as §1

Experiment [7] relates to K562. Kind of experiment: Inhibition of erythroid differentiation in human K562 cell assessed benzidine positive cells at 400 uM after 6 days by benzidine staining assay. The class given is functional. In short, it runs like this: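 K562 cells cultured with 400 µM compound for 6 days. The proportion of hemoglobin-containing cells was scored by benzidine staining. Values are average ± SD of four independent experiments.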

The test system of experiment [8] is K562. In words: Inhibition of erythroid differentiation in human K562 cell assessed benzidine positive cells at 200 uM after 6 days by benzidine staining assay. The class given is functional. In short, it runs like this: as §1
Experiment [9] deals with K562. Kind of experiment: Inhibition of erythroid differentiation in human K562 cell assessed benzidine positive cells at 100 uM after 6 days by benzidine staining assay. The class given is functional. On the set-up: scale not given: the % may be the effect or the level left. In short, it runs like this: as §1
The next experiment has as its system MDA-MB-231. In words: Antiproliferative activity against human MDA-MB-231 cells after 4 days. The class given is functional, cell-based. As to conditions: MDA-MB-231, 96 h.
The subject of the next experiment is RD. Kind of experiment: Antiproliferative activity against human RD cells after 4 days. The format is functional, cell-based. As to conditions: 96 h.
For a further experiment, the system named is MCF7. In words: Antiproliferative activity against human MCF7 cells after 4 days. As to conditions: MCF7, 96 h. The format is functional, cell-based.
Experiment [10] relates to K562. Kind of experiment: Antiproliferative activity against human K562 cells after 4 days. Particulars: K562, 96 h.
Experiment [11] in a line: Antiproliferative activity against human IB3-1 cells after 4 days. The format is functional, cell-based. As to conditions: IB3-1, 96 h.
In experiment [12] the test system is K562. In words: Inhibition of erythroid differentiation in human K562 cell assessed benzidine positive cells at 300 uM after 6 days by benzidine staining assay. The class given is functional. Details: scale not given: the % may be the effect or the level left. In short, it runs like this:
as §1

As usually defined, the IC50 is the concentration at which inhibition is half-maximal.

For the compound `CCCCCCCCn1cc(C(=O)NCCCCCCCCNC(=O)c2cn(CCCCCCCC)c(=O)[nH]c2=O)c(=O)[nH]c1=O`, in the experiment on K562 [1], the Activity stood at 45%. In the experiment with K562 [2], this compound registered a half-maximal inhibitory concentration (IC50) of 420 µM.

`CCCC(=O)O` [BUTYRIC ACID]: the Activity in the experiment on K562 [3] was 32.5%.

Regarding `CO[C@H]1C[C@@H]2CC[C@@H](C)[C@@](O)(O2)C(=O)C(=O)N2CCCC[C@H]2C(=O)O[C@H]([C@H](C)C[C@@H]2CC[C@@H](O)[C@H](OC)C2)CC(=O)[C@H](C)/C=C(\C)[C@@H](O)[C@@H](OC)C(=O)[C@H](C)C[C@H](C)/C=C/C=C/C=C/1C` [SIROLIMUS], the Activity with K562 [4] is reported as 75.5%.

In the experiment with K562 [5], `CO[C@H](C(=O)[C@@H](O)[C@@H](C)O)[C@@H]1Cc2cc3cc(O[C@H]4C[C@@H](O[C@@H]5C[C@@H](O)[C@H](O)[C@@H](C)O5)[C@H](O)[C@@H](C)O4)c(C)c(O)c3c(O)c2C(=O)[C@H]1O[C@H]1C[C@@H](O[C@@H]2C[C@@H](O)[C@@H](O[C@@H]3C[C@](C)(O)[C@H](O)[C@@H](C)O3)[C@@H](C)O2)[C@H](O)[C@@H](C)O1` [PLICAMYCIN] had an Activity of 86.8%.

Take `COC(=O)c1c[nH]c(=O)[nH]c1=O` [ISOOROTIC ACID METHYL ESTER]: the Activity in the experiment with K562 [6] was 5%. The half-maximal inhibitory concentration (IC50) in the experiment with K562 [2] was > 800 µM.

As for `CCCCCCCCn1cc(C(=O)NCCCCCCNC(=O)c2cn(CCCCCCCC)c(=O)[nH]c2=O)c(=O)[nH]c1=O`, in the experiment with K562 [1], the Activity turned out to be 40%. Besides, the IC50 in the experiment with K562 [2] turned out to be 600 µM.

For the compound `CCCCCCCCn1cc(C(=O)NCc2ccccc2)c(=O)[nH]c1=O`, the result in the experiment on K562 [1], in the experiment on K562 [7] and with K562 [8] was inactive. The same compound showed an Activity in the experiment with K562 [9] of 5%. The compound further yielded a 50% inhibitory concentration (IC50) in the experiment on K562 [2] of 75 µM.

In the experiment with K562 [8], `CCCCCCCCn1cc(C(=O)NCc2cccc(CNC(=O)c3cn(CCCCCCCC)c(=O)[nH]c3=O)c2)c(=O)[nH]c1=O` registered an Activity of 40%. The IC50 with K562 [2] was determined as 247 µM.

The compound `CCCCNC(=O)c1cn(C)c(=O)[nH]c1=O` yielded an Activity in the experiment with K562 [6] of 5%. This compound also registered a half-maximal inhibitory concentration (IC50) with K562 [2] of 536 µM.

In turn, `CCCCCCCCn1cc(C(=O)NCCCCCCCNC(=O)c2cn(CCCCCCCC)c(=O)[nH]c2=O)c(=O)[nH]c1=O` showed an Activity in the experiment on K562 [1] of 50%. This compound returned an IC50 in the experiment on K562 [2] of 220 µM.

The compound `CCOC(=O)Cn1cc(C(=O)NCCOCCNC(=O)c2cn(CC(=O)OCC)c(=O)[nH]c2=O)c(=O)[nH]c1=O` gave an Activity in the experiment with K562 [6] of 1%. In the experiment with K562 [2], the IC50 was > 800 µM.

`CCCCCCCCn1cc(C(=O)NCc2ccc3ccc(CNC(=O)c4cn(CCCCCCCC)c(=O)[nH]c4=O)cc3c2)c(=O)[nH]c1=O`: the IC50 with MDA-MB-231 came to 171 µM; in the experiment on RD, 76.6 µM; in the experiment on MCF7, 197 µM; with K562 [10], 517 µM; in experiment [11] it was 505 µM; in the experiment with K562 [2], 517 µM. Also, the Activity in the experiment on K562 [1] worked out at 78%; in the experiment with K562 [7], 52%.

In the experiment with K562 [2], `CCCCCCCCn1cc(C(=O)O)c(=O)[nH]c1=O` returned an IC50 of 247 µM. In addition, the Activity with K562 [12] is given as 30%.
